# The entries come from a sample that favours hits as a whole.
# T cruzi inh: blocks replication of Trypanosoma cruzi. T. cruzi beta-gal in NIH3T3, luminescence, 90 h. inhibition, % (test concentration not listed). hit rate 1.4% among 300,000. AID 1885;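 active = mean inhibition across valid replicates above about 55%, limit read from the data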;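 note: signal also drops with host cell toxicity which is not excluded here; 0% = plate median of DMSO wells and 100% = zero luminescence signal; higher percent means less beta-gal luminescence so fewer parasites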
#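 Assay system: NIH/3T3 fibroblasts plus reporter T. cruzi. Amount: NIH/3T3 cells, 5,000 per well. Buffer or medium: DMEM, 2% fetal bovine serum. Doses: compound pinned at 50 nL/well, DMSO. Schedule: ≥90 h infection period, 3 h prior cell attachment. Signal: luminescent β-galactosidase signal after 60 min lysis. Read-out: parasite load inhibition, %.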
# XBP1 UPR activ: adaptive UPR (XBP1) activation; CHO-XBP1 luciferase reporter, IRE1-XBP1 UPR activation, luminescence; percent of tunicamycin response, DMSO as zero; activation, % at 20 µM; hit rate 0.33% among 330,000;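 active = versus positive control, 20 µM dose yields 30% or more activation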;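 note: 100% = tunicamycin at 10 µg/mL and 0% = DMSO only wells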
#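 Material: CHO cell line with stable XBP1 luciferase reporter; buffer or medium: F12 medium containing 10% fetal bovine serum; compound: single point, 20 µM final compound, 1% DMSO; incubation: 6 h treatment, 37 °C; measured by: glow luminescence from Steady-Glo reagent; evaluation: activation, % of tunicamycin; control set: tunicamycin high, DMSO low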
# CHOP inh: blocks CHOP induction under ER stress. hit rate 3.8% among 220,000. CHO-K1 CHOP-promoter luciferase, tunicamycin-induced, 15-18 h. inhibition, % at 10 µM. AID 2732;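 active = compounds that reduced the stress-induced luciferase reporter signal by more than about 70% of percent inhibition, limit read from the data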;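 note: 0% = tunicamycin plus vehicle and 100% = wells without tunicamycin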
# Dynein transport: blocks dynein driven cargo transport along microtubules; 3617.4 mouse cells, GR-EGFP nuclear translocation imaging; test concentration mostly 20 µM; stimulated with dexamethasone, 1 µM; hits give low values; z-score, hits read low; hit rate 0.47% among 220,000; AID 1381;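 active = plate z-score of nuclear minus cytoplasmic receptor signal below a set negative limit, without overly bright fluorescence or cell loss, cut at about -3.5 in these data, passing the limit was not always enough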;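 note: z-score of nuclear minus cytoplasmic ring GR-EGFP intensity difference per well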
#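 Buffer or medium: tet-free, stripped-serum medium; Also added: dexamethasone, 1.0 µM final; Technique: high-content fluorescence imaging after fixation; Times: 48 h induction, 1 h compound, 30 min dex at 37 °C; Read-out: per-cell GR-EGFP intensity, nucleus versus surrounding cytoplasmic ring, well-averaged.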
# Lmaj promast: reduces viability of Leishmania major promastigotes; resazurin fluorescence viability; inhibition, % at 10 µM; hit rate 9% among 200,000; in the data active = inhibition above about 50%;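 note: promastigotes grown with compound for 44 hours at 28 °C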
# UPR CHOP act: activators of apoptotic arm of unfolded protein response (CHOP) | CHO-CHOP luciferase reporter, UPR activation, luminescence; percent of tunicamycin response over DMSO baseline | AID 449763 | activation, % at 10 µM | hit rate 0.34% among 330,000;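 active = at 10 µM dose, activation of 40% or more, normalized to positive control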;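 note: 100% = tunicamycin at 10 µg/mL and 0% = DMSO alone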
#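 Assay system: CHO-CHOP cells, stable luciferase reporter of PERK-eIF2a-CHOP signalling / Buffer or medium: F12 plus 10% serum / Compound dosing: one dose, 10 µM in 0.5% DMSO / Times: 6 h compound treatment, 37 °C / Technique: luciferase luminescence / Read-out: % reporter activation, DMSO baseline versus tunicamycin full activation / Benchmarks: tunicamycin and DMSO controls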
# Numbers without * were called inactive; ? = inconclusive; . = no result shown.
SMILES,T cruzi inh,XBP1 UPR activ,CHOP inh,Dynein transport,Lmaj promast,UPR CHOP act
Cc1nn(CCc2nn[nH]n2)c2nc(-c3ccc(C4CCCCC4)cc3)cc(C(F)(F)F)c12,24.8,7.1,106.4*,2.37,-3.7,2.7
O=C(NC1CCCCC1)C(c1cccnc1)N(CCc1ccccc1)C(=O)Cc1cccs1 (stereo not drawn),50.3,-1.6,12.1,0.524,94.5*,-0.5
COc1ccc(CCNCC(O)Cn2c3ccccc3c3ccccc32)cc1OC (stereo not drawn),60.5*,8.8,16.2,0.478,100.3*,-0.9
Fc1ccc(OCCOCCOc2cccc3[nH]ccc23)cc1,-0.6,-5.3,36.1,0.057,11.2,0.4
Cc1cc(C(=O)N2CCCC(N3CCN(c4ccccc4C)CC3)C2)n(C)n1 (stereo not drawn),58.6*,-3.3,.,.,.,0.6
COc1cc(/C=C/C(=O)O)ccc1OS(=O)(=O)c1ccc(C)cc1,-5.9,-0.8,-8.4,0.2,-10.4,-0.2
CCC12CN(C(=O)c3ccc(C)cc3)CC(CC)(CN(C(=O)c3ccc(C)cc3)C1)C2=O,-9.5,0.6,17.5,-0.244,51.9*,0.7
O=C(CNC(=O)c1cccs1)Nc1ccc(N2CCOCC2)cc1,.,0.2,.,.,.,-1.2
Cc1ccc(NC(=O)c2ccc(NCCN)c([N+](=O)[O-])c2)cc1,-34.9,1.8,30.4,-0.385,88.6*,1.7
Cc1ccc(NC(=S)N2CCCC(c3nc4ccc(C)cc4[nH]3)C2)c(C)c1 (stereo not drawn),15.2,-0.9,21.5,-0.347,62.4*,1.6
CC(C)C(=O)NNS(=O)(=O)c1ccccc1[N+](=O)[O-],0.8,-1.3,-0.5,1.36,54.0*,-1.8
CCOc1ccc(OCCN(C)Cc2ccccc2)cc1,15.5,-0.2,61.3,-0.637,92.8*,1.3
Cc1cccc(N2CCN(C(=O)c3ccc4ncsc4c3)CC2)c1C,.,.,56.6,0.0257,60.6*,.
CCCc1nnc(SCC(=O)Nc2ccc(NC(C)=O)cc2)n1-n1cccc1,1.6,-2.1,.,.,.,-0.9
CNc1nc(-c2ccccc2)nnc1C(F)(F)F,-7.9,2.8,-6.7,-0.761,0.6,3.0
C=C1C(O)[C@@H]2O[C@]3(CC[C@H](/C=C/C(C)[C@@H]4CC(C)=CC5(O[C@H](C[C@@](C)(O)CO)CCC5O)O4)O3)CC[C@H]2O[C@@H]1C(O)CC(C)[C@H]1OC2(CCCCO2)CCC1C (stereo partly drawn),.,4.3,.,.,.,16.5
O=C(COC(=O)Cc1n[nH]c(=O)c2ccccc12)Nc1ccc(Cl)cn1,.,-4.3,.,.,.,0.7
CC(C)CC(=O)NC(c1cccs1)c1ccc2cccnc2c1O (stereo not drawn),60.2*,-0.1,79.0*,0.762,99.8*,5.2
CCCCN1C(C)=CC(=C2C(=O)c3ccccc3C2=O)C=C1C,15.5,-1.9,-16.1,-0.332,49.1,-1.1
COC(=O)c1cc(NS(=O)(=O)c2ccc(NC(C)=O)cc2)ccc1Cl,-13.5,0.1,-1.6,-1.3,.,-0.9
CCC1CSC(Nc2ccc(C(=O)/C=C/c3ccc(Oc4ccccc4)cc3)cc2)=N1 (stereo not drawn),35.5,1.5,14.3,-0.596,58.6*,3.8
Cc1cc(C)cc(NC(=O)c2cccn2-c2ncc(C(F)(F)F)cc2Cl)c1,4.1,-0.4,73.8*,0.0856,5.6,0.9
Cc1nc(-c2ccc(NC(=O)c3ccccc3C)cc2)cs1,-21.5,.,26.9,-0.421,50.3*,.
O=C(CSc1n[nH]c(-c2cccnc2)n1)Nc1ccccc1C(F)(F)F,-21.6,-6.0,.,.,.,0.9
COc1ccc(C(=O)O/N=C2\C(=O)N(C)c3ccccc32)cc1,-16.6,-2.0,.,.,.,1.3
SMILES,T cruzi inh,XBP1 UPR activ,CHOP inh,Dynein transport,Lmaj promast,UPR CHOP act
Cc1ccc(S(=O)(=O)c2c(N)n(Cc3ccco3)c3nc4ccccc4nc23)cc1,10.5,1.4,74.4*,0.306,74.1*,0.9
CCOC(=O)c1nnc(-c2ccccc2)nc1NCc1ccc(Cl)cc1,16.3,1.7,51.3,0.19,-3.3,-2.1
CCCSc1cc(NCCOC(C)=O)c([N+](=O)[O-])c2nonc12,-13.2,-2.2,19.9,-0.155,67.0*,-2.0
Cc1[nH][nH]c(=O)c1C(c1ccc(-c2ccc(Cl)c(C(=O)O)c2)o1)c1c(C)[nH][nH]c1=O,.,.,3.5,0.428,-4.9,.
O=C(CN1CCCC1)N1c2ccccc2Sc2ccc(C(F)(F)F)cc21,16.8,-0.4,16.6,-0.335,12.6,2.8
CS(=O)(=O)c1cccc(NC(=O)C2CC2)c1,1.0,0.5,-1.7,0.00291,0.3,-0.9
Cc1ccc(-n2ncc(C(=O)Nc3cc(Cl)cc(Cl)c3)c2C2CCNCC2)cc1C,54.9*,.,3.0,-0.533,100.6*,.
C=CCOC(=O)c1cc(-c2ccc(/C=C3\C(=O)NC(=O)C(C#N)=C3C)o2)ccc1Cl,.,.,-0.7,-4.42*,86.1*,.
Cc1cc(SCc2ccc([N+](=O)[O-])cc2)nc(=O)[nH]1,?,3.9,.,.,.,2.7
O=C(NCCNC1CCC(c2ccccc2)CC1)c1ccc(F)cc1 (stereo not drawn),30.4,0.7,32.5,0.047,94.0*,1.6
CN(CCC1CCCCO1)C(=O)CCc1nnc(C2CCCCC2)o1 (stereo not drawn),-19.0,2.0,3.4,2.13,13.2,1.1
COCC1CCCCC1OS(N)(=O)=O (stereo not drawn),13.4,0.8,.,.,.,-2.2
CCN(CC)CCNC(=O)c1ccc2c(=O)n(C3CCCC3)c(=S)[nH]c2c1,-2.0,1.1,36.3,3.14,85.2*,-0.2
Cc1cc(=O)[nH]c(SCc2cccc3ccccc23)n1,-7.8,-1.5,.,.,.,1.8
Oc1ccccc1-c1cc(-c2cccc(F)c2)n[nH]1,-3.2,8.3,69.5,-0.181,13.3,9.0
Cc1ccc(C(=O)NCc2ccco2)cc1[N+](=O)[O-],7.4,-1.2,8.6,0.802,11.0,0.4
CC1CCCN(S(=O)(=O)c2cc3c4c(c2)C(C)C(=O)N4CCC3)C1 (stereo not drawn),-7.0,-1.1,.,.,.,1.5
COc1ccc(C=O)cc1COc1ccc2c(c1)OCO2,.,2.8,.,.,.,3.3
Cc1nc(NC(=O)c2ccc(F)cc2)sc1C(=O)Nc1ccc2c(c1)CCC2,-13.8,-2.0,81.6*,0.0396,-1.0,4.1
COc1ccc(/C=C/C(=O)NCCc2ccc(S(N)(=O)=O)cc2)cc1,1.9,-2.1,-9.3,0.847,62.1*,1.4
COc1ccccc1-c1cc(C(F)(F)F)nc(N2CCCC2)n1,9.0,1.0,28.2,0.417,14.1,-0.7
COc1ccc(-c2csc3nc[nH]c(=O)c23)cc1,-9.7,-0.1,-2.8,-0.825,-6.4,-3.2
Nc1ccccc1NC(=O)c1ccccc1,-3.4,3.7,19.2,0.0855,-2.0,1.4
CC(=O)Nc1ccc(C(=O)OCC(=O)c2ccc(C)c([N+](=O)[O-])c2)cc1,-13.8,1.0,33.9,-1.15,57.7*,1.7
COc1ccc(C(=O)Nc2nc(C)c3cc4c(cc3n2)OCO4)cc1,3.0,1.7,72.4*,0.524,-4.0,-1.6

# Compound activity from PubChem.
